Measured values published in ChEMBL document CHEMBL4513216, “Probing the Open Global Health Chemical Diversity Library for Multistage-Active Starting Points for Next-Generation Antimalarials” (ACS Infect Dis, 2020).

Assay: Toxicity liver stage against HepG2, at 10uM
Assay type: cell-based
Set-up: test concentration 10 uM, cell line HepG2-A16-CD81EGFP
Conditions: human, HepG2-A16-CD81EGFP cells; read-out: INHIBITION
Outline: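 Uninfected HepG2-A16-CD81EGFP cells, 3 × 10^3 per well, 1536-well, plated on prespotted compound at 10 μM final, parasite-free screening media added to match infected plates; puromycin 10 μM positive, DMSO 0.5% negative; run in parallel with 48 h PbLuc assay at 37 °C, 5% CO2; viability by CellTiter-Glo luminescence, normalized to controls.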
Work on O=c1[nH]ncn1-c1cccc(C(F)(F)F)c1 yielded a cytotoxicity at 10 µM of -2%.
Work on O=C(NCN1CCc2ccccc2C1)c1cnccn1 yielded a cytotoxicity at 10 µM of 20.2%.
COCC(=O)N1CCC2(CC1)CC(OC)c1ccc(F)cc12 (stereo unspecified) gave a cytotoxicity at 10 µM of -134%.
In the case of N#Cc1cccc(CN2C[C@@H](NC(=O)C3CC3)[C@H]3OCCC[C@H]32)c1, the cytotoxicity at 10 µM is reported as 6.44%.
O=C(O)c1ccc2c(CN3CCCC3)c[nH]c2c1 showed a cytotoxicity at 10 µM of -2.09%.
CC(=O)N1N=C(c2ccccc2)OC1C(=O)NCCc1cccc(Cl)c1 (stereo unspecified) gave a cytotoxicity at 10 µM of 2.82%.
Work on CCNC(=O)N1CCC2(C1)c1ccccc1S(=O)(=O)N2CCC(C)C (stereo unspecified) yielded a cytotoxicity at 10 µM of -8.25%.
In the case of COc1cc(CNc2ccc(Cl)cc2)ccc1OCC(=O)O, the cytotoxicity at 10 µM is reported as 3.63%.
Work on O=C(Nc1ccc(F)cc1-c1nc(C2CC2)no1)N1CC[C@@H](O)C1 yielded a cytotoxicity at 10 µM of -1.54%.
In the case of CCn1nc2c(cc1=O)CN(Cc1nc(-c3ccoc3)no1)CC2, the cytotoxicity at 10 µM is reported as 4.9%.
Molecule Cc1cc(C(F)(F)F)c2c(=O)n(Cc3cc(C)on3)n(C)c2n1 has a cytotoxicity at 10 µM of 1.46%.
With CC(CC(=O)c1ccco1)NC(=O)c1ccccn1 (stereo unspecified) the cytotoxicity at 10 µM was -5.14%.
With Cc1cc(N2CCSCC2)ccc1NC(=O)N(CCO)C1CC1 the cytotoxicity at 10 µM was -10.1%.
For CN(C)C(=O)CNC(=O)c1cc2ccccc2nc1N1CCCC1, the cytotoxicity at 10 µM was -6.18%.
Work on Cn1nc2c(cc1=O)CN(c1ncnc3sccc13)CC2 yielded a cytotoxicity at 10 µM of 7.97%.
O=C(c1cn(-c2ccccc2Cl)nn1)N1CCN(CCO)CC1 showed a cytotoxicity at 10 µM of -2.88%.
For Cc1ccc(C(CNCc2cccnc2)N2CCOCC2)s1 (stereo unspecified), the cytotoxicity at 10 µM was 4.03%.
Work on CCSCCC(=O)Nc1ncn(Cc2ccccc2)n1 yielded a cytotoxicity at 10 µM of 4.74%.
With COCC(=O)NC1CCN(c2cccc(OC(F)(F)F)c2)C1=O (stereo unspecified) the cytotoxicity at 10 µM was -3.17%.
With CC(c1cccc(O)c1)N(C)S(N)(=O)=O (stereo unspecified) the cytotoxicity at 10 µM was -1.89%.
For COc1cc(/C=C/c2ncc(C(=O)O)s2)cc(OC)c1, the cytotoxicity at 10 µM was -3.86%.
With CC1CN(C2CCN(Cc3nccn3CC(F)(F)F)CC2)CCO1 (stereo unspecified) the cytotoxicity at 10 µM was -1.32%.
Work on CCN1CCN(c2ccc(C(=O)NC(C)c3ccncc3)cc2)CC1 (stereo unspecified) yielded a cytotoxicity at 10 µM of -16.6%.
Work on Cn1c(=O)oc2ccc(Nc3ncc(C#N)cc3Cl)cc21 yielded a cytotoxicity at 10 µM of -1.21%.
In the case of CC(C(=O)NCCc1cccs1)N1CCC(n2ccnc2)CC1 (stereo unspecified), the cytotoxicity at 10 µM is reported as -16%.
Cc1cc(C)n(CC2CCCCN2C(=O)c2sccc2C#N)n1 (stereo unspecified) gave a cytotoxicity at 10 µM of -0.497%.
For Cc1nc(N2CCCC2)ccc1NCc1ccccn1, the cytotoxicity at 10 µM was 5.13%.
With O=C(COCc1ccccc1Cl)Nc1ccnn1CC1CCOC1 (stereo unspecified) the cytotoxicity at 10 µM was -1.9%.
CC(Oc1ccccc1C#N)C(=O)NC1CC1 (stereo unspecified) showed a cytotoxicity at 10 µM of 6.21%.
O=C(c1ccc[nH]1)N1CCCn2c(CN3CCCCC3)nnc2C1 gave a cytotoxicity at 10 µM of -106%.
Cc1cccc(N2CC3(COCCN(c4ccncn4)C3)OCC2=O)c1 (stereo unspecified) showed a cytotoxicity at 10 µM of -105%.
With Cc1occc1C(=O)N1CCC2(CC1)NC(=O)CC2c1cnn(C)c1 (stereo unspecified) the cytotoxicity at 10 µM was -4.99%.
Molecule OCc1ccc(CN(CCCn2ccnc2)Cc2ccncc2)o1 has a cytotoxicity at 10 µM of -4.41%.
For Cc1ccc(C(=O)N2CCC3(CC2)CN(CCN(C)C)C(=O)O3)c(F)c1, the cytotoxicity at 10 µM was 7.46%.
In the case of CCc1nnc(CN(C)c2nccc(N3CCCC(O)C3)n2)o1 (stereo unspecified), the cytotoxicity at 10 µM is reported as -4.68%.
Work on CCOC(=O)CC1CCCCN1C(=O)c1cc(=O)[nH]c(=O)[nH]1 (stereo unspecified) yielded a cytotoxicity at 10 µM of 5.76%.
With CCC[C@H]1CN(Cc2ccc(N(C)C)nc2)C[C@@H]1NC(=O)CO the cytotoxicity at 10 µM was 9.23%.
Molecule CC(C)[C@H]1COC(=O)N1CC(=O)N(C)CCCn1cccn1 has a cytotoxicity at 10 µM of -157%.
With Cc1ccccc1-n1cc(CN(C)C(=O)CC2C(=O)NCCN2C)cn1 (stereo unspecified) the cytotoxicity at 10 µM was 6.89%.
With CCn1cncc1C1CC(=O)Nc2c1c(C)nn2-c1ccc(C)cc1 (stereo unspecified) the cytotoxicity at 10 µM was -8.23%.
COCCN(C)C[C@@H]1CN(C(=O)c2ccc3c(c2)OCO3)C[C@@H]1CO gave a cytotoxicity at 10 µM of 8.47%.
Molecule CCN(Cc1ccc(O)c(C(=O)O)c1)CC1CCCO1 (stereo unspecified) has a cytotoxicity at 10 µM of 3.9%.
With Cc1cc(C(=O)N2CC[C@@]3(O)CCN(S(C)(=O)=O)C[C@H]3C2)c(C)n1C the cytotoxicity at 10 µM was -8%.
In the case of CC(C)c1nccn1CCCNC(=O)c1ccc(-c2cnn(C)c2)nc1, the cytotoxicity at 10 µM is reported as -9.36%.
Molecule CCc1cc(N(C)Cc2ccncn2)n2nc(C)c(C)c2n1 has a cytotoxicity at 10 µM of 4.34%.
Molecule O=C(CCC1CCN(C2CCSCC2)CC1)NCC1CCCO1 (stereo unspecified) has a cytotoxicity at 10 µM of 8.73%.
CC(C)N1CCC(c2nnc(CN3CCCC3)n2C2CC2)CC1 gave a cytotoxicity at 10 µM of -4.57%.
O=C(NCCc1ccc2c(c1)OCO2)C1CCCN(Cc2ccco2)C1 (stereo unspecified) showed a cytotoxicity at 10 µM of 0.209%.
With CC(CCc1ccc(O)cc1)NC1CCN(C(=O)C(C)C)CC1 (stereo unspecified) the cytotoxicity at 10 µM was -4.89%.
Cc1nc(CN2CCC(c3nc4ccccc4n3C)CC2)co1 showed a cytotoxicity at 10 µM of 13.5%.
Work on Cc1ccc(O)c(C(=O)N2CCC3(CCCNC3)C2)c1 (stereo unspecified) yielded a cytotoxicity at 10 µM of -10.2%.
CC(C)c1nc(N2CCC(N3CCCCCC3)CC2)c2cnn(C)c2n1 gave a cytotoxicity at 10 µM of -135%.
In the case of c1cc(CN2CCC(n3cc(CN4CCCC4)nn3)CC2)cs1, the cytotoxicity at 10 µM is reported as -6.26%.
Cc1ccc(C(=O)NCCC2CCN(C)CC2)cc1N(C)S(C)(=O)=O showed a cytotoxicity at 10 µM of -15.1%.
CC(C)Oc1ccc2c(NC(=O)CN(C)C)nn(CC(F)(F)F)c2c1 showed a cytotoxicity at 10 µM of 1.6%.
For Cc1nc2c(c(NCc3ccccc3)n1)CCN(C(=O)C1CCC1)CC2, the cytotoxicity at 10 µM was 14.3%.
NCC1Cc2cc(-c3cncc(C(=O)N4CCOCC4)n3)cc(Cl)c2O1 (stereo unspecified) showed a cytotoxicity at 10 µM of -42.8%.
With c1cnnc(N2CCCC2CNCc2nc(-c3ccoc3)no2)c1 (stereo unspecified) the cytotoxicity at 10 µM was -18.7%.
With Cc1cccc(OCC(O)CN2CCC(c3ccn[nH]3)CC2)c1 (stereo unspecified) the cytotoxicity at 10 µM was -3.6%.
For Cn1cc(C2CCCN2Cc2cscn2)cn1 (stereo unspecified), the cytotoxicity at 10 µM was 4.24%.
Work on CCCNC(=O)C1CCN(Cc2csc(C(C)C)n2)CC1 yielded a cytotoxicity at 10 µM of -19.5%.
Cc1nc(C)n(CC2CCCCN2CCOc2ccc(C#N)cc2)n1 (stereo unspecified) showed a cytotoxicity at 10 µM of -6.79%.
Work on Cc1ccc(CN(Cc2cccnc2)C2CC(C)(C)NC(C)(C)C2)s1 yielded a cytotoxicity at 10 µM of 4.94%.
CCN1CCOCC12CCN(C(=O)c1ccsc1)CC2 showed a cytotoxicity at 10 µM of -146%.
Cn1nnc2c1C(COCC1CC1)CN(Cc1ccoc1)C2 (stereo unspecified) showed a cytotoxicity at 10 µM of 2.49%.
Work on Cc1cnc(N2CCN3C[C@H](OCc4ccccn4)C[C@H]3C2)nc1 yielded a cytotoxicity at 10 µM of -1.68%.
Cc1ncsc1CN1C[C@@H]2COC[C@]2(C(=O)NCc2cccnc2)C1 gave a cytotoxicity at 10 µM of -106%.
With O=C(c1ccsc1)N1CCO[C@@H]2CN(Cc3nccs3)C[C@@H]2C1 the cytotoxicity at 10 µM was -108%.
Molecule COCCN1CCOCC12CCN(c1cnccn1)CC2 has a cytotoxicity at 10 µM of -102%.
Work on Cc1noc(C)c1CN1CCC2(CC1)C(c1ccccc1)CC(=O)N2C (stereo unspecified) yielded a cytotoxicity at 10 µM of -105%.
c1ccc(CN2CCC3(CC2)CCN(c2ccccn2)C3)nc1 showed a cytotoxicity at 10 µM of -128%.
Cc1cccc(CN2CC[C@@H]3[C@@H]2CCN3C(=O)Cc2cccs2)n1 gave a cytotoxicity at 10 µM of -114%.
With O=C(Nc1cccnc1)[C@H]1C[C@H]2OCC[C@H]2N(CC2CC2)C1 the cytotoxicity at 10 µM was 4.7%.
For c1cn2c(n1)CN(CC1CC1)CC(CN1CCOCC1)C2 (stereo unspecified), the cytotoxicity at 10 µM was 1.49%.
COc1ccc2c(ccn2CCCN)c1 gave a cytotoxicity at 10 µM of -3.91%.
In the case of CCCn1nccc1NC(=O)CN1CCCC1Cn1cc(C)cn1 (stereo unspecified), the cytotoxicity at 10 µM is reported as -8.09%.
Cc1cnc(C(=O)N2C[C@@H]3CC[C@H]2CN(Cc2cscn2)C3)[nH]1 showed a cytotoxicity at 10 µM of 4.16%.
Work on O=c1c2c[nH]c(N3CCCC3)nc-2cn1C1CCS(=O)(=O)C1 (stereo unspecified) yielded a cytotoxicity at 10 µM of 1.09%.
In the case of CCC=C(C)C(=O)NCc1ccnc(OC)c1, the cytotoxicity at 10 µM is reported as -2.51%.
Cc1ccc(CN2C[C@@H]3C[C@H](C(=O)NCc4cccnc4)[C@H](C2)O3)cc1 gave a cytotoxicity at 10 µM of 2.5%.
In the case of Cc1cnc(C(=O)N2C[C@@H]3CC[C@H]2CN(S(=O)(=O)N(C)C)C3)cn1, the cytotoxicity at 10 µM is reported as -6.77%.
